Data set [1] has as its target T1, Cholesteryl ester transfer protein (Homo sapiens, UniProt P11597).
T1 sequence (P11597 whole entry): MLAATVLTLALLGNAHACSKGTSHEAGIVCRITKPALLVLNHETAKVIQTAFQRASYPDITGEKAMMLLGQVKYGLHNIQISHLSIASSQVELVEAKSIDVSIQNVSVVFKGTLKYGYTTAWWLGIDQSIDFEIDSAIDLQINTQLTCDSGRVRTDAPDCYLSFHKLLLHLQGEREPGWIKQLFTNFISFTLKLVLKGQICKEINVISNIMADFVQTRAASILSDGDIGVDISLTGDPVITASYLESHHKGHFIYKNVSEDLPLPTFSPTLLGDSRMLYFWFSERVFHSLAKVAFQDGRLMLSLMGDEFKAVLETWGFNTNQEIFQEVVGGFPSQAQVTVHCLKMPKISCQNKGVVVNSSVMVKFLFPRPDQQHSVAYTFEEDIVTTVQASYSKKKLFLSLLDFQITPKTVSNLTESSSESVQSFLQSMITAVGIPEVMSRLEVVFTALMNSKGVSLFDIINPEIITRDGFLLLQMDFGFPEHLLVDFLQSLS
Nature of the data set: Inhibition of recombinant human CETP after 3 hrs using fluorescent cholesteryl containing HDL after 3 hrs by fluorescence assay.

In data set [2] the test system is Cavia porcellus. Nature of the data set: Antihyperlipidemic activity in high-fat fed guinea pig model assessed as increase in plasma HDL cholesterol level at 30 mg/kg administered via oral gavage as qd for 14 days measured 2 hrs post dose on day 14 relative to control. The data set is classed as functional. The procedure, abridged:
(§1)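 Male guinea pigs, 12 weeks old, fed a high-fat diet (2.5% coconut oil, 0.25% cholesterol) for two weeks. Gavage at 30 mg/kg once daily for two weeks while the diet continued. Plasma taken retro-orbitally 2 h after the day-14 dose. HDL-C, LDL-C, TG and TC reported as mean ± SD (n ≥ 6) versus the untreated high-fat model group.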

Data set [3] deals with Mus musculus. Nature of the data set: Induction of plasma triglyceride levels in transgenic ap2-CETPTg mouse model at 30 mg/kg, po qd for 14 days measured 2 hrs post dose on day 14 by automated lipid analyzer relative to control. The data set is classed as ADME, organism-based. Particulars: in vivo; call rule not given here. The procedure, abridged:
(§2)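 ap2-CETPTg mice, which express human CETP in adipose tissue. Oral 30 mg/kg once daily for two weeks in DMSO/cremophor/saline 3:4:93. Retro-orbital blood drawn 2 h after the day-14 dose. HDL-C, LDL-C, TG and TC measured on an automated lipid analyzer, mean ± SD (n ≥ 6), versus control group.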

Data set [4] can be described thus: Octanol-water partition coefficient, log P of the compound at pH 7.4 by HPLC based shake flask method. The data set is classed as physicochemical.
Data set [5] deals with Mus musculus. Nature of the data set: Hypolipidemic activity in transgenic ap2-CETPTg mouse model assessed as reduction in plasma LDL cholesterol levels at 30 mg/kg, po qd for 14 days measured 2 hrs post dose on day 14 by automated lipid analyzer relative to control. The data set is classed as functional. Also on record: scale not given: the % may be the effect or the level left. The method, boiled down: as §2

For data set [6], the system named is Cavia porcellus. Kind of data set: Hypolipidemic activity in high-fat fed guinea pig model assessed as reduction in plasma LDL cholesterol levels at 30 mg/kg administered via oral gavage as qd for 14 days measured 2 hrs post dose on day 14 relative to control. Further details: scale not given: the % may be the effect or the level left. The data set is classed as functional. The method, boiled down:
as §1

The subject of data set [7] is Mus musculus. Kind of data set: Induction of plasma total cholesterol levels in transgenic ap2-CETPTg mouse model at 30 mg/kg, po qd for 14 days measured 2 hrs post dose on day 14 by automated lipid analyzer relative to control. The data set is classed as ADME, organism-based. Particulars: in vivo. The method, boiled down:
as §2

For data set [8], the target named is T2, Pancreatic triacylglycerol lipase (Sus scrofa, UniProt P00591).
T2 sequence (P00591 whole entry): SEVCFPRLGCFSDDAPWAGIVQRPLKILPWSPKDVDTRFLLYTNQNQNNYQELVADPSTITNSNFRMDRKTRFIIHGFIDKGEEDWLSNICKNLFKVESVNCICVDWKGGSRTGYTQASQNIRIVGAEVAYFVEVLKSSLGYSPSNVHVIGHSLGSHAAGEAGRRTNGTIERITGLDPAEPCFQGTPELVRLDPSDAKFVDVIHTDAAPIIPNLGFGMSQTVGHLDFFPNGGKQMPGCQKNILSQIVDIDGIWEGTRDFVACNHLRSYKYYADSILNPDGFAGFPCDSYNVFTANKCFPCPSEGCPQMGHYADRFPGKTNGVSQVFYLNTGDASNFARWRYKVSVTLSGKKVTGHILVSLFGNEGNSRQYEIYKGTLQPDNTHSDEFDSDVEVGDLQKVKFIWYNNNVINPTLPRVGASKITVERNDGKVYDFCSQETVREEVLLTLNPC
Nature of the data set: Inhibition of porcine pancreatic lipase using 2,3-dimercaptopropan-1-ol tributyrate as substrate preincubated for 5 mins followed by substrate addition measured after 30 mins by colorimetric assay.

Data set [9] in a line: Terminal half life in normal fed guinea pig at 30 mg/kg administered via oral gavage by LC-MS/MS analysis. The data set is classed as ADME, organism-based, Cavia porcellus. The note with it: in vivo, read-out: beta t1/2 (converted).
A short description of data set [10]: MRT (0 to infinity) in normal fed guinea pig at 30 mg/kg administered via oral gavage by LC-MS/MS analysis. The data set is classed as ADME, organism-based, Cavia porcellus. Particulars: in vivo.
Data set [11] can be described thus: Cmax in normal fed guinea pig at 30 mg/kg administered via oral gavage by LC-MS/MS analysis. The data set is classed as ADME, organism-based, Cavia porcellus. Also on record: dose 30 mg/kg, route oral. Particulars: in vivo.
Data set [12] can be described thus: AUC (0 to infinity) in normal fed guinea pig at 30 mg/kg administered via oral gavage by LC-MS/MS analysis. The data set is classed as ADME, organism-based, Cavia porcellus. Also on record: dose 30 mg/kg, route oral, time infinity. The note with it: in vivo.
Data set [13] is described as follows: AUC (0 to 48 hrs) in normal fed guinea pig at 30 mg/kg administered via oral gavage by LC-MS/MS analysis. The data set is classed as ADME, organism-based, Cavia porcellus. Also on record: time < 48 hr, dose 30 mg/kg, route oral. The note with it: in vivo.
Data set [14] relates to Cavia porcellus. Nature of the data set: Drug level in normal fed guinea pig treated with 3-beta-[(2-Carboxyphenyl)carbonyloxy]-olean-12-en-28-oic acid at 30 mg/kg administered via oral gavage by LC-MS/MS analysis. The data set is classed as ADME, organism-based. Particulars: in vivo.
Data set [15] is described as follows: Tmax in normal fed guinea pig at 30 mg/kg administered via oral gavage by LC-MS/MS analysis. The data set is classed as ADME, organism-based, Cavia porcellus. The note with it: in vivo.
Data set [16] can be described thus: MRT (0 to 48 hrs) in normal fed guinea pig at 30 mg/kg administered via oral gavage by LC-MS/MS analysis. The data set is classed as ADME, organism-based, Cavia porcellus. Particulars: in vivo.

Structures are written as SMILES.

For the compound `CC(=O)O[C@H]1CC[C@]2(C)[C@H]3CC=C4[C@@H]5CC(C)(C)CC[C@]5(C(=O)O)CC[C@@]4(C)[C@]3(C)CC[C@H]2C1(C)C` [ACETYL OLEANOLIC ACID], the IC50 result in data set [1] is on record as “Not Active”.

`COc1cc(F)c(C(C)C)cc1-c1ccc(C(F)(F)F)cc1CN1C(=O)O[C@H](c2cc(C(F)(F)F)cc(C(F)(F)F)c2)[C@@H]1C` [ANACETRAPIB]: the Activity was found to be 82.2% in the data set with Cavia porcellus [2]; 4.7% in the data set on Mus musculus [3]; 40.4% with Mus musculus [5]; 30.2% in the data set on Cavia porcellus [6]; 17.8% in the data set with Mus musculus [7]. The same compound came in with a pH-dependent lipophilicity (logD) in data set [4] of 0.73.

As for `C=C(C)[C@@H]1CC[C@]2(C(=O)O)CC[C@]3(C)[C@H](CC[C@@H]4[C@@]5(C)CC[C@H](O)C(C)(C)[C@@H]5CC[C@]43C)[C@@H]12` [BETULINIC ACID], the IC50 entry in data set [1] is reported as “Not Active”.

In the case of `CCC(CC)CC1(C(=O)Nc2ccccc2SC(=O)C(C)C)CCCCC1` [DALCETRAPIB], the logD in data set [4] came out at 0.92.

Compound `Cc1cc(C)c2c(c1)[C@@H](N(Cc1cc(C(F)(F)F)cc(C(F)(F)F)c1)c1nnn(C)n1)CCCN2C[C@H]1CC[C@H](C(=O)O)CC1` [EVACETRAPIB] came in with a logD in [4] of 0.51.

As to `CC1(C)CC[C@]2(C(=O)O)CC[C@]3(C)C(=CC[C@@H]4[C@@]5(C)CC[C@H](OC(=O)CCC(=O)O)C(C)(C)[C@@H]5CC[C@]43C)[C@@H]2C1` [OLEANOLIC ACID 3-O-SUCCINATE], the IC50 in [1] (read-out: IC50) worked out at 4.3 µM.

`CC1(C)CC[C@]2(C(=O)O)CC[C@]3(C)C(=CC[C@@H]4[C@@]5(C)CC[C@H](O)C(C)(C)[C@@H]5CC[C@]43C)[C@@H]2C1` [OLEANOLIC_ACID]: the half-inhibitory concentration (IC50) in [8] is 182 µM. Also, in data set [9], the half-life is 11.7 h. In data set [10], this compound returned a mean residence time (MRT inf) of 15 h. For the same compound, the Cmax in data set [11] worked out at 52.2 ng/mL. Besides, in data set [12], the AUC(0-inf) was 312 ng·h/mL. The same compound registered an AUC(0-t) at 48 h in data set [13] of 291 ng·h/mL. Further, the Drug metabolism entry in the data set on Cavia porcellus [14] is listed as “Metabolite_Detected”. In data set [15], the Tmax was 0.75 h. For the same compound, in data set [16], the MRT last came out at 11.7 h.

On to `CCOC(=O)N1c2ccc(C(F)(F)F)cc2[C@@H](N(Cc2cc(C(F)(F)F)cc(C(F)(F)F)c2)C(=O)OC)C[C@H]1CC` [TORCETRAPIB], for which the logD in data set [4] amounted to 1.05.

As to `C[C@H]1[C@H](C)CC[C@]2(C(=O)O)CC[C@]3(C)C(=CC[C@@H]4[C@@]5(C)CC[C@H](O)C(C)(C)[C@@H]5CC[C@]43C)[C@H]12` [URSOLIC ACID], the IC50 in data set [1] (read-out: IC50) was found to be 46.6 µM.

The values are drawn from ChEMBL document CHEMBL4130378, “Discovery of pentacyclic triterpene 3β-ester derivatives as a new class of cholesterol ester transfer protein inhibitors” (Eur J Med Chem, 2017).
